# Measured values published in ChEMBL document CHEMBL1833789, “Inhibition of xc⁻ transporter-mediated cystine uptake by sulfasalazine analogs” (Bioorg Med Chem Lett, 2011).
# Target: T1, Cystine/glutamate transporter (Homo sapiens, UniProt Q9UPY5)
# T1 sequence (Q9UPY5 whole entry): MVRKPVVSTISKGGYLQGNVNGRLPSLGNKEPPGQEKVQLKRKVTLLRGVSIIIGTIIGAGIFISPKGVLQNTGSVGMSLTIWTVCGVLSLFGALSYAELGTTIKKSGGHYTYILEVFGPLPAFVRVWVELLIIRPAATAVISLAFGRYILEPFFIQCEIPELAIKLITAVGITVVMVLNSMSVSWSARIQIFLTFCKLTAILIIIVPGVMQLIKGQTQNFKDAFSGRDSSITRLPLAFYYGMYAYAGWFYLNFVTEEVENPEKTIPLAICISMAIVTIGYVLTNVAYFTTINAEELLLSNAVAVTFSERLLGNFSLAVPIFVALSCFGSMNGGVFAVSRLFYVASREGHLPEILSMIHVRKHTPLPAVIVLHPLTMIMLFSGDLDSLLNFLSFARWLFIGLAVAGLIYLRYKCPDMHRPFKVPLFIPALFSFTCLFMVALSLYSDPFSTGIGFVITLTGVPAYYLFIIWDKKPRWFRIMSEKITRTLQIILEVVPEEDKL
# Experiment: Inhibition of xc-cystine-glutamate antiporter-mediated cystine uptake in human U87 cells using L-[14C]cystine as substrate after 15 mins by liquid scintillation counting
# Type: cell-based, U-87MG ATCC
# Procedure, shortened: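 U87 human glioblastoma-astrocytoma cells, seeded at 0.067 × 10^6 per well and grown 6 days to confluency. Washed with pre-warmed sodium-free choline-chloride uptake buffer (HEPES 10 mM, pH 7.4), then given 80 µM L-[14C(U)]-cystine at 37 °C with or without inhibitor at various concentrations. Uptake stopped by three ice-cold washes, cells lysed in 0.1 N NaOH, counts normalized to protein.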
row,Compound,IC50 [µM]
1,N[C@@H](C(=O)O)c1ccc(C(=O)O)cc1,> 1000
2,COC(=O)c1cc(C#Cc2ccc(S(=O)(=O)Nc3ccccn3)cc2)ccc1O,> 1000
3,O=C(O)c1cc(C#Cc2ccc(S(=O)(=O)Nc3ccccn3)cc2)ccc1O,30
4,COC(=O)c1cc(/C=C/c2ccc(S(=O)(=O)Nc3ccccn3)cc2)ccc1O,900
5,O=C(O)c1cc(/C=C/c2ccc(S(=O)(=O)Nc3ccccn3)cc2)ccc1O,70
6,COC(=O)c1cc(CCc2ccc(S(=O)(=O)Nc3ccccn3)cc2)ccc1O,> 1000
7,O=C(O)c1cc(CCc2ccc(S(=O)(=O)Nc3ccccn3)cc2)ccc1O,700
8,O=C(O)c1cccc(C#Cc2ccc(S(=O)(=O)Nc3ccccn3)cc2)c1,75
9,O=C(O)c1cccc(CCc2ccc(S(=O)(=O)Nc3ccccn3)cc2)c1,920
10,O=C(O)c1cc(/N=N/c2ccccc2)ccc1O,200
11,O=C(O)c1cc(C#Cc2ccccc2)ccc1O,150
12,O=C(O)c1cccc(C#Cc2ccccc2)c1,270
13,N[C@H](C(=O)O)c1ccc(C(=O)O)cc1,15
14,Nc1ccc(O)c(C(=O)O)c1 [MESALAMINE],> 1000
15,Nc1ccc(S(=O)(=O)Nc2ccccn2)cc1 [SULFAPYRIDINE],> 1000
16,O=C(O)c1cc(/N=N/c2ccc(S(=O)(=O)Nc3ccccn3)cc2)ccc1O [SULFASALAZINE],30
17,Cc1cccnc1NS(=O)(=O)c1ccc(C#Cc2ccc(O)c(C(=O)O)c2)cc1 [SUSALIMOD],70
